# Results published in ChEMBL document CHEMBL2150931, “Design, synthesis, and biological activity of a novel series of human sirtuin-2-selective inhibitors” (J Med Chem, 2012).
# What was measured:
# [1] = biological target: T1, NAD-dependent protein deacetylase sirtuin-1 (Homo sapiens, UniProt Q96EB6); assay: Inhibition of human recombinant SIRT1 using Fluor de Lys-SIRT as substrate incubated for 60 mins prior to substrate addition measured after 60 mins by fluorimetric analysis
# T1 sequence (Q96EB6 whole entry): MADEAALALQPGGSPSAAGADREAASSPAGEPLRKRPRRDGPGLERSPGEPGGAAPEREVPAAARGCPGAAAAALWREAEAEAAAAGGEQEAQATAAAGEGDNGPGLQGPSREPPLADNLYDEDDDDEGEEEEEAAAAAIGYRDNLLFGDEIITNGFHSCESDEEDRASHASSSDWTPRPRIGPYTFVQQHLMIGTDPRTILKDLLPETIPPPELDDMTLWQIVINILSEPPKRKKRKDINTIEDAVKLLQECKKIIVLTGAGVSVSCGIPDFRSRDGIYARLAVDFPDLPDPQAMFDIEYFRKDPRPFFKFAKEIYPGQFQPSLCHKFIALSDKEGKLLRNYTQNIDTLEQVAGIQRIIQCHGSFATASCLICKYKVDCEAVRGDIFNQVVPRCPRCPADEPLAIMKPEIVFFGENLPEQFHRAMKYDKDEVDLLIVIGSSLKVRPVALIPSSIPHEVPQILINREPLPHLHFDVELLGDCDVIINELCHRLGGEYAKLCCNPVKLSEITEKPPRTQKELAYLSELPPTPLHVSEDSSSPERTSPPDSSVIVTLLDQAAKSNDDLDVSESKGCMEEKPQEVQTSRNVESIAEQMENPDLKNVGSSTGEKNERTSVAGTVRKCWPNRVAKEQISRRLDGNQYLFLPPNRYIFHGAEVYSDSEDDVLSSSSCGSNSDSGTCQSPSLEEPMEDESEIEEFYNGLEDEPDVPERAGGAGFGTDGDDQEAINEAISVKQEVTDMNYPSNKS
# How it was run: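 Human recombinant SIRT1 run the same way: 60 min at 37 °C with 1 mM NAD⁺ and serial compound dilutions, then 25 μM Fluor de Lys-SIRT substrate for 60 min. Stopped with nicotinamide-containing Developer II and read 45 min later at ex 360/em 460 nm. IC₅₀ from logit regression of % inhibition vs control; means of ≥3 experiments.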
# [2] = biological target: T2, NAD-dependent protein deacetylase sirtuin-2 (Homo sapiens, UniProt Q8IXJ6); assay: Inhibition of human recombinant SIRT2 using Fluor de Lys-SIRT as substrate incubated for 60 mins prior to substrate addition measured after 60 mins by fluorimetric analysis
# T2 sequence (Q8IXJ6 whole entry): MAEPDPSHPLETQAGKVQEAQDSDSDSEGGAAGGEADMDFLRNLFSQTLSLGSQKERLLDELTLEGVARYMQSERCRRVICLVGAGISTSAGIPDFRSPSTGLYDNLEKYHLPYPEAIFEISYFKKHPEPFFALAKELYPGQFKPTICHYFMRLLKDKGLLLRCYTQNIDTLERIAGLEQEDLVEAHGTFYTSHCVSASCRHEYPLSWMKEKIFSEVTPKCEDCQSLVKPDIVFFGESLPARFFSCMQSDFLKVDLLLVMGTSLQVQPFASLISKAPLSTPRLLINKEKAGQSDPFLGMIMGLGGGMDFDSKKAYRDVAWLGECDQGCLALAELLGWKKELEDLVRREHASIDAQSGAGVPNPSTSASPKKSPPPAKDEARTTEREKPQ
# How it was run: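 Human recombinant SIRT2 preincubated with 1 mM NAD⁺ and serial compound dilutions for 60 min at 37 °C, then 25 μM Fluor de Lys-SIRT substrate added. Reaction stopped at 60 min with Developer II containing nicotinamide. Fluorescence read 45 min later at ex 360/em 460 nm. % inhibition taken against control wells. IC₅₀ obtained by regression of log[Inh] vs logit % inhibition; means of ≥3 experiments.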
# Histone deacetylase 8 = biological target: T3, Histone deacetylase 8 (Homo sapiens, UniProt Q9BY41); assay: Inhibition of HDAC8
# T3 sequence (Q9BY41 whole entry): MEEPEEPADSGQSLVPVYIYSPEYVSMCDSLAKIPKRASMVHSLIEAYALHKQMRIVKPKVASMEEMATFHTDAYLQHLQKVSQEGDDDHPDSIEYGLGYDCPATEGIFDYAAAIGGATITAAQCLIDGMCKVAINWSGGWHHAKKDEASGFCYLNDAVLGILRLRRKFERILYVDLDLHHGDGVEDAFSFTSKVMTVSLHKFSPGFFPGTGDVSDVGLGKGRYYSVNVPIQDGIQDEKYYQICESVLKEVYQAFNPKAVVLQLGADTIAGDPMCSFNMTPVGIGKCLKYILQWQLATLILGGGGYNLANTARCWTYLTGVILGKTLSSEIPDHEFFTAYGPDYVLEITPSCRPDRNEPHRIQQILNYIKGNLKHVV
# Cytochrome P450 3A4 = Cytochrome P450 3A4 (Homo sapiens, UniProt P08684); assay: Inhibition of CYP3A4; assay type: ADME
# Sequence of Cytochrome P450 3A4 (P08684 whole entry): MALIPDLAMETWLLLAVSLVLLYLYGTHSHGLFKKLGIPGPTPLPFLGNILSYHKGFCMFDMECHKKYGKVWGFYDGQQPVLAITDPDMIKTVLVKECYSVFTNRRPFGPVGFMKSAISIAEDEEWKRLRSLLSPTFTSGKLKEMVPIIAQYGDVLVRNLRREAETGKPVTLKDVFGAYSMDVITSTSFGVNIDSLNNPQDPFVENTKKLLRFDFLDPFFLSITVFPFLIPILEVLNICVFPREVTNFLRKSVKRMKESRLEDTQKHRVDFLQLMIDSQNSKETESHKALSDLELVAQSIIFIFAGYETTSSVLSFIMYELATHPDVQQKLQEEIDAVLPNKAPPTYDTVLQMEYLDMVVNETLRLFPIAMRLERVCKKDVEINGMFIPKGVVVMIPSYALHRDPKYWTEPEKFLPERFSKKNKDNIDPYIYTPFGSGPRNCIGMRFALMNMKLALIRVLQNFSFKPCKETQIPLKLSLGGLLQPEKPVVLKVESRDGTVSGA
smiles,measurement,setting,value
NC(=O)c1ccccc1Nc1cccc(OCCc2ccccc2)c1,IC50,[1],> 100 µM
same,IC50,[2],1 µM
same,IC50,Histone deacetylase 8,> 30 µM
same,IC50,Cytochrome P450 3A4,> 10 µM
